Measured values from ChEMBL document CHEMBL3046772, “Synthesis and antifeedant activity of new oxadiazolyl 3(2H)-pyridazinones” (2003).

Legend:
Type in all cases: functional
[1] = test system: Ostrinia furnacalis; experiment: Antifeedant activity against fifth-instar larval stage of Ostrinia furnacalis (Asian corn borer) assessed as feeding deterrence index at 500 mg/kg after 24 hr by diet-choice assay
In short: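 Newly moulted fifth-instar larvae offered artificial diet with compound added (dissolved in acetone, mixed into diet ingredients before preparation) at 500 mg/kg versus solvent-only control diet. Five replicates of 10 larvae. After 24 h, deterrency index (%) = [(C − T)/(C + T)] × 100, where C and T are amounts of control and treated diet eaten.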

[2] = test system: Ostrinia furnacalis; experiment: Antifeedant activity against fifth-instar larval stage of Ostrinia furnacalis (Asian corn borer) assessed as larval weight gain at 10 mg/kg after 5 days by diet-choice assay (reference value: 43.3 +/- 20.8 mg)
[3] = test system: Ostrinia furnacalis; experiment: Antifeedant activity against fifth-instar larval stage of Ostrinia furnacalis (Asian corn borer) assessed as larval weight gain at 5 mg/kg after 5 days by diet-choice assay (reference value: 43.3 +/- 20.8 mg)
[4] = test system: Ostrinia furnacalis; experiment: Antifeedant activity against fifth-instar larval stage of Ostrinia furnacalis (Asian corn borer) assessed as larval weight gain at 20 mg/kg after 5 days by diet-choice assay (reference value: 43.3 +/- 20.8 mg)

Structure (SMILES)	FDI [1] [%]	Activity [2] [mg]	Activity [3] [mg]	Activity [4] [mg]
CC(C)(C)n1ncc(OCc2nnc(-c3ccccc3F)o2)c(Cl)c1=O	41.34	–	–	–
CC(C)(C)n1ncc(OCc2nnc(-c3cc(F)c(Cl)cc3Cl)o2)c(Cl)c1=O	35.16	–	–	–
CC(C)(C)n1ncc(OCc2nnc(-c3ccccc3)o2)c(Cl)c1=O	57.61	16.2	42.3	6.6
Cc1ccc(-c2nnc(COc3cnn(C(C)(C)C)c(=O)c3Cl)o2)cc1	4.28	–	–	–
CC(C)(C)n1ncc(OCc2nnc(-c3ccc(F)cc3)o2)c(Cl)c1=O	51.08	–	–	–
CCc1ccc(-c2nnc(COc3cnn(C(C)(C)C)c(=O)c3Cl)o2)cc1	40.18	–	–	–
CC(C)(C)n1ncc(OCc2nnc(-c3ccc(Cl)cc3)o2)c(Cl)c1=O	46.73	–	–	–
COc1ccc(-c2nnc(COc3cnn(C(C)(C)C)c(=O)c3Cl)o2)cc1	38.45	–	–	–
CC(C)(C)n1ncc(OCc2nnc(-c3cccc(F)c3)o2)c(Cl)c1=O	51.67	22.6	38.4	8.7
C/C=C(\C)C(=O)O[C@H]1C[C@@H](OC(C)=O)[C@@]2(C(=O)OC)CO[C@H]3[C@@H](O)[C@@](C)([C@]45O[C@@]4(C)[C@@H]4C[C@H]5O[C@@H]5OC=C[C@@]54O)[C@H]4[C@]1(CO[C@]4(O)C(=O)OC)[C@@H]32 [AZADIRACHTIN A]	59.9	7.8	22	1.2
